Experimental data reported in ChEMBL document CHEMBL1159121, “Synthesis, in vitro structure-activity relationship, and in vivo studies of 2-arylthiazolidine-4-carboxylic acid amides as anticancer agents” (Bioorg Med Chem, 2010).
The source made the active and inactive calls. The calls are words filed in the database; no cut-off is given here.

What was measured:
TK-10 = assay: Growth inhibition of human TK10 cells; type: functional; conditions: for CC50: read-out: LC50 (the source's name)
DU-145 [1] = assay: Antiproliferative activity against human DU145 cells after 96 hrs by SRB assay; type: functional, cell-based; conditions: DU-145, 96 h
Method in brief: (§1)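 Prostate lines in RPMI1640/10% FBS; RH7777 in DMEM/10% FBS. Cells TCA-fixed, stained with 0.4% SRB, absorbance read at 540 nm. IC50 from nonlinear regression of % survival against concentration.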

PPC-1 = assay: Antiproliferative activity against human PPC1 cells after 96 hrs by SRB assay; type: functional, cell-based; conditions: PPC-1, 96 h; method in brief: as §1
IGROV-1 = assay: Growth inhibition of human IGROV1 cells; type: functional; conditions: for CC50: read-out: LC50 (the source's name)
UO-31 = assay: Growth inhibition of human UO31 cells; type: functional; conditions: for CC50: read-out: LC50 (the source's name)
NCI-H522 = assay: Growth inhibition of human NCI-H522 cells; type: functional; conditions: for CC50: read-out: LC50 (the source's name)
CAKI-1 = assay: Growth inhibition of human Caki1 cells; type: functional
NCI-H226 = assay: Growth inhibition of human NCI-H226 cells; type: functional; conditions: for CC50: read-out: LC50 (the source's name)
DU-145 [2] = assay: Growth inhibition of human DU145 cells; type: functional; conditions: for CC50: read-out: LC50 (the source's name)
NCI-H322M = assay: Growth inhibition of human NCI-H322M cells; type: functional; conditions: for CC50: read-out: LC50 (the source's name)
OVCAR-8 = assay: Growth inhibition of human OVCAR8 cells; type: functional; conditions: for CC50: read-out: LC50 (the source's name)
RXF 393 = assay: Growth inhibition of human RXF393 cells; type: functional; conditions: for CC50: read-out: LC50 (the source's name)
SF-539 = assay: Growth inhibition of human SF539 cells; type: functional; conditions: for CC50: read-out: LC50 (the source's name)
HOP-92 = assay: Growth inhibition of human HOP92 cells; type: functional
786-0 = assay: Growth inhibition of human 786-0 cells; type: functional; conditions: for CC50: read-out: LC50 (the source's name)
[3] = Selectivity ratio of IC50 for human fibroblasts to IC50 for human melanoma cells; type: ADME; conditions: human fibroblasts and human melanoma cells, read-out: Ratio IC50
LNCaP [4] = assay: Antiproliferative activity against human LNCAP cells after 96 hrs by SRB assay; type: functional, cell-based; method in brief: as §1
A-375 [5] = assay: Antiproliferative activity against human A375 cells after 48 hrs by SRB assay; type: functional, cell-based; conditions: A-375, 48 h
Method in brief: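 Melanoma lines and control fibroblasts grown at 37 °C, 5% CO2, then exposed to a wide concentration range for 48 h in round-bottom 96-well plates. Fixed with 10% TCA, stained with SRB, protein read at 560 nm. IC50 (50% growth inhibition versus untreated) obtained by nonlinear regression.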

PC-3 = assay: Antiproliferative activity against human PC3 cells after 96 hrs by SRB assay; type: functional, cell-based; conditions: PC-3, 96 h
SK-MEL-28 = assay: Growth inhibition of human SK-MEL-28 cells; type: functional; conditions: for CC50: read-out: LC50 (the source's name)
T47D = assay: Growth inhibition of human T47D cells; type: functional
SK-MEL-2 = assay: Growth inhibition of human SK-MEL-2 cells; type: functional
[6] = Toxicity in mouse assessed as maximum tolerated dose; type: organism-based; conditions: in vivo
Method in brief: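 Tolerability was determined in ICR mice, with the compound formulated in a co-solvent of 80% Tween 80 and 20% Captex 200.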

A-375 [7] = assay: Cell cycle arrest in human A375 cells by assessed as increase in accumulation at subG1 phase […] by flow cytometry; type: functional, cell-based
A549 = assay: Growth inhibition of human A549 cells; type: functional
A-375 [8] = assay: Inhibition of human A375 cells colony formation at 20 uM after 7 days by colony-formation assay; type: functional; conditions: A-375, 168 h
Mus musculus = assay: Toxicity in ip dosed athymic nude mouse assessed as body weight loss; type: organism-based; conditions: in vivo
Method in brief: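 Male athymic nude mice (4–5 weeks) given subcutaneous A375 cells in Matrigel (1:1). At about 150 mm3, near day 7, split into groups of n = 8. Dosed at 5 or 10 mg/kg in 80% Tween 80/20% Captex 200, injected once daily for 22 days. Vehicle (intraperitoneal) and DTIC 60 mg/kg controls. Body weight and activity monitored throughout.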

MDA-MB-468 = assay: Growth inhibition of human MDA-MB-468 cells; type: functional
A-375 [9] = assay: Inhibition of human A375 cells colony formation at 100 uM after 7 days by colony-formation assay; type: functional, cell-based
MCF7 = assay: Growth inhibition of human MCF7 cells; type: functional
A-375 [10] = assay: Inhibition of human A375 cells colony formation at 2 uM after 7 days by colony-formation assay; type: functional, cell-based
A-375 [11] = assay: Antitumor activity against human A375 cells xenografted in athymic nude mouse assessed as tumor growth inhibition at 10 mg/kg, ip once daily administered 7 days after inoculation for 22 days; type: functional; set-up: scale not given: the % may be the effect or the level left; conditions: route intraperitoneal
Method in brief: (§2)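 Male athymic nude mice, 4–5 weeks old, received 2.5 × 10^6 A375 cells (FBS-free DMEM mixed 1:1 with Matrigel) subcutaneously in the right dorsal flank. At about 150 mm3 (~day 7), mice were grouped by tumor size (n = 8). Drug in 80% Tween 80/20% Captex 200 was injected daily, with vehicle controls i.p. Calipers twice weekly (a×b²×0.5); % reduction at day 22 = 100×[(T–T0)/(C–C0)]. Body weight tracked.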

K562 = assay: Growth inhibition of human K562 cells; type: functional
A-375 [12] = assay: Antitumor activity against human A375 cells xenografted in athymic nude mouse assessed as tumor growth inhibition at 5 mg/kg, ip once daily administered 7 days after inoculation for 22 days; type: functional; set-up: scale not given: the % may be the effect or the level left; conditions: route intraperitoneal; method in brief: as §2
Malme-3M = assay: Growth inhibition of human MALME-3M cells; type: functional
LNCaP [13] = assay: Cell cycle arrest in human LNCAP cells by assessed as increase in accumulation at subG1 phase […] by flow cytometry; type: functional, cell-based
KM12 = assay: Growth inhibition of human KM12 cells; type: functional
[14] = read-out: LC50 (the source's name)

SMILES: CCCCCCCCCCCCCCCCCCNC(=O)[C@@H]1CSC(c2ccccc2)N1 (mixture of isomers)
- GI50 (TK-10): 7.46 µM
- TGI (TK-10): 29.2 µM
- CC50 (TK-10): > 100 µM
- IC50 (DU-145 [1]): 10.8 µM
- IC50 (PPC-1): 2.4 µM
- GI50 (IGROV-1): 2.3 µM
- TGI (IGROV-1): 5.47 µM
- CC50 (IGROV-1): 18.9 µM
- GI50 (UO-31): 2.31 µM
- TGI (UO-31): 5.38 µM
- CC50 (UO-31): 16.3 µM
- GI50 (NCI-H522): 3.52 µM
- TGI (NCI-H522): 12.3 µM
- CC50 (NCI-H522): > 100 µM
- GI50 (CAKI-1): 2.3 µM
- TGI (CAKI-1): 4.31 µM
- CC50 (CAKI-1; [14]): 8.08 µM
- GI50 (NCI-H226): 2.06 µM
- TGI (NCI-H226): 3.83 µM
- CC50 (NCI-H226): 7.11 µM
- GI50 (DU-145 [2]): 3.78 µM
- TGI (DU-145 [2]): 15.7 µM
- CC50 (DU-145 [2]): 39.6 µM
- GI50 (NCI-H322M): 2.28 µM
- TGI (NCI-H322M): 5.15 µM
- CC50 (NCI-H322M): 15.4 µM
- GI50 (OVCAR-8): 2.24 µM
- TGI (OVCAR-8): 6.14 µM
- CC50 (OVCAR-8): > 100 µM
- GI50 (RXF 393): 1.55 µM
- TGI (RXF 393): 3.01 µM
- CC50 (RXF 393): 5.85 µM
- GI50 (SF-539): 1.72 µM
- TGI (SF-539): 3.09 µM
- CC50 (SF-539): 5.56 µM
- GI50 (HOP-92): 2.06 µM
- TGI (HOP-92): 4.12 µM
- CC50 (HOP-92; [14]): 8.27 µM
- GI50 (786-0): 1.78 µM
- TGI (786-0): 3.17 µM
- CC50 (786-0): 5.63 µM
- selectivity ratio [3]: 2.6
- IC50 (LNCaP [4]): 4.2 µM
- IC50 (A-375 [5]): 15 µM
- IC50 (PC-3): 10 µM
- GI50 (SK-MEL-28): 1.49 µM
- TGI (SK-MEL-28): 2.81 µM
- CC50 (SK-MEL-28): 5.3 µM

SMILES: CCCCCCCCCCCCCCCCNC(=O)[C@@H]1CSC(c2ccc(NC(C)=O)cc2)N1 (mixture of isomers)
- GI50 (TK-10): 0.65 µM
- TGI (TK-10): 2.11 µM
- CC50 (TK-10): 5.4 µM
- GI50 (IGROV-1): 0.17 µM
- TGI (IGROV-1): 0.34 µM
- CC50 (IGROV-1): 0.65 µM
- GI50 (UO-31): 0.19 µM
- TGI (UO-31): 0.34 µM
- CC50 (UO-31): 6.1 µM
- GI50 (T47D): 0.24 µM
- TGI (T47D): 0.53 µM
- CC50 (T47D; [14]): 2.3 µM
- GI50 (NCI-H522): 3.81 µM
- TGI (NCI-H522): 20.7 µM
- CC50 (NCI-H522): > 100 µM
- GI50 (SK-MEL-2): 0.25 µM
- TGI (SK-MEL-2): 0.54 µM
- CC50 (SK-MEL-2; [14]): 1.75 µM
- MTD [6]: 42 mg/kg
- Activity (A-375 [7]): Dose-dependent effect
- GI50 (A549): 0.36 µM
- TGI (A549): 1.35 µM
- CC50 (A549; [14]): 5.28 µM
- GI50 (NCI-H226): 0.23 µM
- TGI (NCI-H226): 0.39 µM
- CC50 (NCI-H226): 0.69 µM
- inhibition at 20 µM (A-375 [8]): 75%
- Activity (Mus musculus): Non-toxic
- GI50 (DU-145 [2]): 0.27 µM
- TGI (DU-145 [2]): 0.63 µM
- CC50 (DU-145 [2]): 2.15 µM
- GI50 (NCI-H322M): 0.28 µM
- TGI (NCI-H322M): 0.85 µM
- CC50 (NCI-H322M): 3.22 µM
- GI50 (MDA-MB-468): 0.22 µM
- TGI (MDA-MB-468): 0.51 µM
- CC50 (MDA-MB-468; [14]): 1.54 µM
- GI50 (OVCAR-8): 0.28 µM
- TGI (OVCAR-8): 0.73 µM
- CC50 (OVCAR-8): > 100 µM
- Activity (A-375 [9]): Active
- GI50 (MCF7): 0.19 µM
- TGI (MCF7): 0.38 µM
- CC50 (MCF7; [14]): 0.8 µM
- GI50 (RXF 393): 0.2 µM
- TGI (RXF 393): 0.35 µM
- CC50 (RXF 393): 0.62 µM
- GI50 (SF-539): 0.26 µM
- TGI (SF-539): 0.7 µM
- CC50 (SF-539): 2.81 µM
- Activity (A-375 [10]): Active
- Activity (A-375 [11]): 62%
- GI50 (K562): 0.21 µM
- TGI (K562): 0.43 µM
- CC50 (K562; [14]): 0.9 µM
- Activity (A-375 [12]): 25%
- GI50 (786-0): 0.22 µM
- TGI (786-0): 0.42 µM
- CC50 (786-0): 0.77 µM
- GI50 (Malme-3M): 0.32 µM
- TGI (Malme-3M): 1.11 µM
- CC50 (Malme-3M; [14]): 3.95 µM
- Activity (LNCaP [13]): Dose-dependent effect
- GI50 (KM12): 0.18 µM
- TGI (KM12): 0.33 µM
- CC50 (KM12; [14]): 0.58 µM
- GI50 (SK-MEL-28): 0.13 µM
- TGI (SK-MEL-28): 0.26 µM
- CC50 (SK-MEL-28): 0.52 µM
